Assay results from paper PMC7191562 (ACS Omega, 2020).
Values after ≈ are worked out from the molar mass of the structure shown.

Test system: E. faecalis (MDR 14U0445)
Experiment: MIC antibacterial assay
Format: cell-based
Settings: Enterococcus faecalis, 16 h
In short: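 Clinical isolates grown from single colonies in LB at 37 °C to log phase, then set to 2 × 10⁵ CFU/mL in LB using 1 OD600 = 1 × 10⁹ CFU/mL. Peptide stock was 2 mg/mL in water. A 192 μg/mL peptide solution was twofold serially diluted in LB, then bacteria were added. Plates ran 16 h at 37 °C with A600 read-out, each peptide in triplicate.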

Structure (SMILES): CC1(C)S[C@@H]2[C@H](NC(=O)[C@H](N)c3ccccc3)C(=O)N2[C@H]1C(=O)O [Amp, Ampicillin]
- MIC: 2 µg/mL (≈ 5.72 µM)
